# Hits are enriched below; roughly 2.3% of the tested compounds scored in any of these assays.
# V1R ag counter – V1a receptor agonism, counter-screen for OXTR agonists; P37288; CHO-V1R cells, Fluo-8 calcium fluorescence, agonist mode; 0% DMSO, 100% 3 nM vasopressin; actives 0.25% (n = 320,000); activation, % at 3 µM;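 active = activation above the mean activation of all tested compounds plus 3 SD, per screening run, cut at about 20% in these data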;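 also: signal is peak over basal fluorescence ratio across a 100 second FLIPR read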
# TAAR1 antag – antagonists of human TAAR1; inhibition, % at 3 µM; actives 1.5% (n = 360,000); CHO RD-HGA16 TAAR1, Fluo-8 calcium fluorescence, antagonist; AID 624466; Q96RJ0;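 active = inhibition above a per-plate cutoff, the mean inhibition of test compounds on that plate plus 3 SD, cut at about 49% in these data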
# Target sequence (Q96RJ0 whole entry, looked up): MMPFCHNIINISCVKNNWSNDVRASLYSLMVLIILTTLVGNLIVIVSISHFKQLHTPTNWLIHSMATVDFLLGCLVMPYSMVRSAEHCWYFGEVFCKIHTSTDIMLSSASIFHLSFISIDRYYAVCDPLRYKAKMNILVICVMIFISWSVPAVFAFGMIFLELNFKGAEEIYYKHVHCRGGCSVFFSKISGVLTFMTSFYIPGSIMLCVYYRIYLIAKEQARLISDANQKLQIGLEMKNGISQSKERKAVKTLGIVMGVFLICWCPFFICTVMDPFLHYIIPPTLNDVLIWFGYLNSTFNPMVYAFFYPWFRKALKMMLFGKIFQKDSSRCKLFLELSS
#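 Material: CHO RD-HGA16 cells bearing hTAAR1; compound dosing: one-point dosing, 3 µM nominal final; schedule: dye loading 75 min at 37 °C, then 30 min room temperature; measured by: calcium fluorescence with Fluo-8; control set: vehicle and agonist controls; replication: n of 1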
# OXTR ag – human OXTR agonism; P30559; CHO-OTR cells, Fluo-8 calcium fluorescence; normalized: DMSO 0%, oxytocin 100%; activation, % at 3 µM; actives 0.32% (n = 320,000); AID 2435;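 active = activation above the mean of all tested compounds plus 3 SD, cutoff set per screening run, cut at about 20% in these data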;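 also: peak over basal fluorescence ratio from a 100 s FLIPR kinetic read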
# OXTR potentiate – potentiates the human oxytocin receptor response; AID 2445; activation, % at 3 µM; CHO-OTR cells, Fluo-8 calcium fluorescence, potentiator mode; 0% = oxytocin EC15, 100% = EC100; P30559; actives 0.061% (n = 320,000);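 active = activation above that plate's cutoff, the mean activation of tested compounds plus 3 SD, cut at about 6.6% in these data, passing the limit was not always enough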
#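 Assay system: CHO-OTR cells, human receptor / Also added: oxytocin at about EC15, sub-maximal agonist stimulus / Dosing: single dose, 3.0 µM nominal final compound concentration / Incubation: 6 min pre-incubation, 100 s read / Technique: Fluo-8 calcium dye fluorescence / Read-out: % activation vs EC15 and EC100 oxytocin / Benchmarks: EC15 oxytocin low, 75 nM oxytocin high / Replicates: singlicate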
# TAAR1 agonist – human TAAR1 agonism | Q96RJ0 | CHO RD-HGA16 TAAR1, Fluo-8 calcium fluorescence; vehicle wells 0%, saturating PEA agonist 100% | activation, % at 3 µM | actives 0.99% (n = 360,000) | AID 624467;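 active = activation above the mean activation of all test compounds in the run plus 3 SD, cut at about 38% in these data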
#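 Repeats: no replicates (n 1) | Material: CHO-derived RD-HGA16 cells with stable Gα16 and human TAAR1 | Technique: Kinetic Fluo-8 calcium fluorescence | Schedule: 17-24 h seeding, 75 min 37 °C dye, 30 min RT | Evaluation: % activation from peak over basal fluorescence ratio, DMSO-to-PEA scaled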
# OXTR pot cf – human OXTR potentiation, confirmation; 180 tested, under 10 active; CHO-OTR cells, Fluo-8 calcium fluorescence; scaled from low-dose to maximal oxytocin; shares compounds with OXTR potentiate; activation, % at 3 µM;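 active = mean percent activation over triplicates above a cutoff set from solvent-only control plates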;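 also: compounds tested in the presence of an EC15 dose of oxytocin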
# A number is an active result; – = inactive; · = no result shown.
SMILES,V1R ag counter,TAAR1 antag,OXTR ag,OXTR potentiate,TAAR1 agonist,OXTR pot cf
CC1=C(C(=O)OC(C)C)C(c2cccs2)NC(=O)N1 (stereo not drawn),–,–,–,9.9,–,–
CCOc1ccc(-c2c(C(=O)N/N=C/c3ccc(O)cc3)nnn2-c2nonc2N)cc1,–,–,–,9.6,–,–
CCO[C@H]1OC(C(=O)NCc2ccccc2)=C[C@@H](C(C)(C)C)[C@@H]1CCCO,–,–,–,–,–,·
O=C(NCCN1C(=O)S/C(=C\c2cccnc2)C1=O)C1CC(=O)N(Cc2ccco2)C1 (stereo not drawn),–,–,–,–,–,·
COc1ccc(Nc2nnc(-c3ccc(C)cc3)c3ccccc23)cc1C(=O)N1CCCCC1,–,–,–,17,–,–
CCOC(=O)CNC(=O)N(C)[C@H]1C[C@H]2c3[nH]c4c(-c5ccccc5)cccc4c3CCN2C(=O)[C@H]1[C@H](C)O,·,–,·,·,–,·
Cc1cc(C)n(C(C)Sc2ccccc2)n1 (stereo not drawn),–,–,–,14,–,–
COc1ccc2oc3cc(C)[n+]([O-])c(-c4ccc(Br)cc4)c3c2c1,–,–,–,–,–,·
Cc1ccccc1NC(=O)CSc1nnc(C)c2ccccc12,–,–,–,–,–,·
CN(C(=O)c1cccc(NC(=O)Cc2ccc(NC(=O)C3CCN(C(=O)C4CCC4)CC3)cc2)c1)C1CC1,·,–,·,·,–,·
CCC(C(=O)N1CCN(Cc2ccc3c(c2)OCO3)CC1)n1c(=O)[nH]c2ccccc2c1=O (stereo not drawn),–,–,–,–,–,·
CCn1c(C)nc2cc(C(=O)NNC(=O)c3ccc(C)cc3)ccc21,–,–,–,–,–,·
O=C(c1ccccc1)N1CCN(S(=O)(=O)N2CCOCC2)CC1,–,–,–,14,–,–
CCN=C1SC(CC(=O)Nc2ccc(N3CCOCC3)cc2)C(=O)N1CC (stereo not drawn),–,–,–,–,–,·
CCOc1cc(/C=N/NC(=O)C(=O)NC2CC2)cc(Br)c1O,–,–,–,16,–,–
CCCN(c1nc(C)cc(OC)n1)S(=O)(=O)c1ccccc1,–,–,–,13,–,–
CC(C)(C)OC(=O)NCc1ccc(CNC(=O)c2nc[nH]c2C(=O)NCc2ccc(CNC(=O)OC(C)(C)C)cc2)cc1,–,–,–,–,–,·
Cn1c(=O)c2c(nc(NCCCO)n2Cc2cccc(Br)c2)n(C)c1=O,–,–,–,11,–,–
COc1ccc(CCNC(=O)c2cnc3ccccc3n2)cc1,–,–,–,–,–,·
CC(=O)Nc1ccc(S(=O)(=O)N(C)CC(=O)N/N=C/c2cccc(O)c2)cc1,–,–,–,15,–,–
CC(C)CC(=O)Nc1nnc(-c2ccco2)s1,–,–,–,–,–,·
Cc1ccc(CNC(=O)C2CCC(=O)N2C2CCCCC2)cc1 (stereo not drawn),–,–,–,10,–,–
NS(=O)(=O)c1ccc(CCNC(=O)c2ccncc2)cc1,–,–,–,–,–,·
Cc1cn([C@H]2C[C@H](O)[C@@H](COS(=O)(=O)O)O2)c(=O)[nH]c1=O,–,–,–,14,–,–
CCOC(=O)N1CCN(C(=O)C[C@H]2C[C@@]3(C(=O)OC)C(=C[C@H](C(C)(C)C)O[C@@H]3C)N(Cc3ccccc3)C2=O)CC1,·,–,·,·,–,·
SMILES,V1R ag counter,TAAR1 antag,OXTR ag,OXTR potentiate,TAAR1 agonist,OXTR pot cf
CCOc1ccc(OCC)c(Nc2cc(C)nc3ncnn23)c1,–,–,–,16,–,–
CCOc1ccc(NC(=O)c2ccc3c(c2)N(Cc2ccc(F)cc2)C(=O)CS3=O)cc1 (stereo not drawn),–,–,–,12,–,–
COc1ccc(NC(=O)CN(C)CC(=O)Nc2cccc(F)c2)cc1S(=O)(=O)N1CCCCC1,·,–,·,·,–,·
CCn1c(SCC(=O)Nc2nc(C)cs2)nnc1-c1cccnc1,–,–,–,11,–,–
Cc1coc2c(C)c3oc(=O)c(CCC(=O)NCCCN4CCCC4=O)c(C)c3cc12,–,–,–,12,–,–
CCCCn1c(-c2ccoc2C)n[nH]c1=S,–,–,–,10,–,–
Cc1ccc(-c2nn(-c3ccccc3)cc2C(=O)Nc2ccc(C)c(S(=O)(=O)N3CCOCC3)c2)cc1,–,–,–,–,–,·
Cc1[nH]c(=O)[nH]c(=O)c1S(=O)(=O)NCC12CC3CC(CC(C3)C1)C2,–,–,–,11,–,–
C[C@H](NC(=O)C1CC(=O)N(c2ccc3c(c2)OCCO3)C1)C(=O)NCc1ccco1 (stereo partly drawn),–,–,–,–,–,·
CNC(=O)c1c(NC(=O)c2cc(-c3cc(C)c(C)cc3O)n[nH]2)sc2c1CCCC2,–,·,–,6.6,·,–
O=c1c(O)c(-c2ccc(O)c(O)c2)oc2cc(O)cc(O)c12,–,–,–,21,–,7.2
O=c1cnnc(N/N=C/c2ccc3c(c2)OCO3)[nH]1,–,–,–,10,–,–
Cc1c(C(=O)NCc2ccccn2)oc2c(Cl)cccc12,–,–,–,13,–,–
CC1CCCCC1NC(=O)CCS(=O)(=O)c1cc2c(cc1Cl)NC(=O)CO2 (stereo not drawn),–,–,–,25,–,–
O=C(Nc1ccccc1)c1cc(C2CCCN(C(=O)CCc3ccccc3)C2)on1 (stereo not drawn),·,–,·,·,–,·
CN1CC(=O)N2Cc3[nH]c4ccccc4c3C[C@H]2C1=O,–,–,–,–,–,·
CCN(C(=S)NC(=O)CCc1ccccc1)c1ccccc1,–,–,–,12,–,–
Cc1ccccc1OCCC(=O)OCC(=O)Nc1ccc(C)c(S(=O)(=O)N2CCCCC2)c1,·,–,·,·,–,·
COc1cc(Nc2cc(C)nc3ncnn23)cc(OC)c1,–,–,–,6.4,–,–
CCCCCCC12C(=Cc3cc4c(cc31)OCCO4)c1cc(OC)c(OC)cc1C(CC(=O)O)N2C(=O)OC (stereo not drawn),·,–,·,·,–,·
Cc1ccccc1S(=O)(=O)NC(=O)C1(C)CCN1C(=O)CC1CCCC1 (stereo not drawn),·,–,·,·,–,·
CC(Sc1ccc(Cl)cc1)C(=O)NCc1ccc2c(c1)OCO2 (stereo not drawn),–,–,–,9.4,–,–
CC(NC(=O)/C(C#N)=C/c1ccc(C(=O)O)cc1)c1ccccc1 (stereo not drawn),–,–,–,13,–,–
CC(C)(C)NC(=O)c1nn(Cc2ccccc2)c(=O)c2ccccc12,–,–,–,15,–,–
CCc1cc2c(nc1CC)CCCN2S(=O)(=O)c1ccccc1C,·,–,·,·,–,·
COC(=O)CSc1[nH]c2ccc(F)cc2c1[N+](=O)[O-],–,–,–,9.0,–,–
CCOC(=O)C1=C(CNCCOc2ccc(OC)cc2)NC(=O)NC1c1ccc2c(c1)OCO2 (stereo not drawn),–,–,–,10,–,–
CC(C)c1ccc(-c2cc(C(=O)NN3CCN(C)CC3)c3ccccc3n2)cc1,–,–,–,–,–,·
